According to ChEMBL document CHEMBL5058577, “EUbOPEN Chemogenomics Library 2 (Multiplex)” (2022):

Test system: HEK-293T
Test: Multiplex assay against HEK293T
Assay type: toxicity, cell-based
Details: human
Outline: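 With compound added, live cells were imaged on a CQ1 microscope at 37°C and 5% CO2; staining with Hoechst33342, BioTracker Green Microtubule Cytoskeleton Dye, MitoTracker Red and Annexin V Alexa Fluor 680 had been done at seeding. The CellPathfinder machine-learning gating scheme split cells into Hoechst high-intensity objects or normal cells, normal cells into healthy, pyknosed or fragmented nuclei, and pyknosed cells into mitotic or apoptotic. The tubulin, mitochondrial-mass and membrane-permeability phenotypes are per cents of healthy-nucleus cells.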

[1] = 12 h, 1 µM, compound concentration 1 uM, replicate 1
[2] = 12 h, 1 µM, compound concentration 1 uM, replicate 2
[3] = 12 h, 10 µM, compound concentration 10 uM, replicate 1
[4] = 12 h, 10 µM, compound concentration 10 uM, replicate 2
[5] = 24 h, 1 µM, compound concentration 1 uM, replicate 1
[6] = 24 h, 1 µM, compound concentration 1 uM, replicate 2
[7] = 24 h, 10 µM, compound concentration 10 uM, replicate 1
[8] = 24 h, 10 µM, compound concentration 10 uM, replicate 2
[9] = 48 h, 1 µM, compound concentration 1 uM, replicate 1
[10] = 48 h, 1 µM, compound concentration 1 uM, replicate 2
[11] = 48 h, 10 µM, compound concentration 10 uM, replicate 1
[12] = 48 h, 10 µM, compound concentration 10 uM, replicate 2

COc1ccc2c(c1OCc1ccccc1)C[C@@H](C(=O)O)N(C(=O)C(c1ccccc1)c1ccccc1)C2 [OLODANRIGAN]
Population Apoptotic (%) [1]: 39%
Population Fragmented Nuclei (%) [1]: 6%
Population Healthy Nuclei (%) [1]: 82%
Population Hoechst High Intensity Objects (%) [1]: 7%
Population Membrane Permeable-Phenotype (%) [1]: 0%
Population Mitochondria Different-Phenotype (%) [1]: 44%
Population Mitotic Cells (%) [1]: 60%
Population Normal (%) [1]: 92%
Population Pyknosed Nuclei (%) [1]: 11%
Population Tubulin-Different-Phenotype (%) [1]: 21%
Total Cell Count [1]: 419
Population Apoptotic (%) [2]: 43%
Population Fragmented Nuclei (%) [2]: 7%
Population Healthy Nuclei (%) [2]: 81%
Population Mitochondria Different-Phenotype (%) [2]: 48%
Population Mitotic Cells (%) [2]: 56%
Population Pyknosed Nuclei (%) [2]: 10%
Population Tubulin-Different-Phenotype (%) [2]: 17%
Total Cell Count [2]: 409
Population Apoptotic (%) [3]: 45%
Population Fragmented Nuclei (%) [3]: 6%
Population Healthy Nuclei (%) [3]: 81%
Population Hoechst High Intensity Objects (%) [3]: 6%
Population Membrane Permeable-Phenotype (%) [3]: 0%
Population Mitochondria Different-Phenotype (%) [3]: 42%
Population Mitotic Cells (%) [3]: 54%
Population Normal (%) [3]: 93%
Population Pyknosed Nuclei (%) [3]: 12%
Population Tubulin-Different-Phenotype (%) [3]: 35%
Total Cell Count [3]: 389
Population Apoptotic (%) [4]: 44%
Population Fragmented Nuclei (%) [4]: 4%
Population Healthy Nuclei (%) [4]: 83%
Population Hoechst High Intensity Objects (%) [4]: 3%
Population Mitochondria Different-Phenotype (%) [4]: 58%
Population Mitotic Cells (%) [4]: 55%
Population Normal (%) [4]: 96%
Population Tubulin-Different-Phenotype (%) [4]: 27%
Total Cell Count [4]: 368
Population Apoptotic (%) [5]: 46%
Population Fragmented Nuclei (%) [5]: 11%
Population Healthy Nuclei (%) [5]: 78%
Population Hoechst High Intensity Objects (%) [5]: 3%
Population Membrane Permeable-Phenotype (%) [5]: 0%
Population Mitochondria Different-Phenotype (%) [5]: 24%
Population Mitotic Cells (%) [5]: 53%
Population Normal (%) [5]: 96%
Population Pyknosed Nuclei (%) [5]: 10%
Population Tubulin-Different-Phenotype (%) [5]: 15%
Total Cell Count [5]: 614
Population Apoptotic (%) [6]: 19%
Population Fragmented Nuclei (%) [6]: 10%
Population Healthy Nuclei (%) [6]: 81%
Population Hoechst High Intensity Objects (%) [6]: 6%
Population Membrane Permeable-Phenotype (%) [6]: 1%
Population Mitochondria Different-Phenotype (%) [6]: 30%
Population Mitotic Cells (%) [6]: 80%
Population Normal (%) [6]: 93%
Population Pyknosed Nuclei (%) [6]: 8%
Population Tubulin-Different-Phenotype (%) [6]: 14%
Total Cell Count [6]: 521
Population Apoptotic (%) [7]: 40%
Population Fragmented Nuclei (%) [7]: 7%
Population Healthy Nuclei (%) [7]: 78%
Population Hoechst High Intensity Objects (%) [7]: 6%
Population Membrane Permeable-Phenotype (%) [7]: 0%
Population Mitochondria Different-Phenotype (%) [7]: 34%
Population Mitotic Cells (%) [7]: 59%
Population Normal (%) [7]: 93%
Population Pyknosed Nuclei (%) [7]: 13%
Population Tubulin-Different-Phenotype (%) [7]: 32%
Total Cell Count [7]: 456
Population Apoptotic (%) [8]: 43%
Population Fragmented Nuclei (%) [8]: 10%
Population Healthy Nuclei (%) [8]: 79%
Population Mitochondria Different-Phenotype (%) [8]: 57%
Population Mitotic Cells (%) [8]: 56%
Population Pyknosed Nuclei (%) [8]: 9%
Population Tubulin-Different-Phenotype (%) [8]: 28%
Total Cell Count [8]: 414
Population Apoptotic (%) [9]: 26%
Population Fragmented Nuclei (%) [9]: 13%
Population Healthy Nuclei (%) [9]: 80%
Population Hoechst High Intensity Objects (%) [9]: 2%
Population Membrane Permeable-Phenotype (%) [9]: 0%
Population Mitochondria Different-Phenotype (%) [9]: 15%
Population Mitotic Cells (%) [9]: 73%
Population Normal (%) [9]: 97%
Population Pyknosed Nuclei (%) [9]: 5%
Population Tubulin-Different-Phenotype (%) [9]: 11%
Total Cell Count [9]: 1083
Population Apoptotic (%) [10]: 22%
Population Fragmented Nuclei (%) [10]: 15%
Population Healthy Nuclei (%) [10]: 79%
Population Mitochondria Different-Phenotype (%) [10]: 18%
Population Mitotic Cells (%) [10]: 77%
Population Tubulin-Different-Phenotype (%) [10]: 10%
Total Cell Count [10]: 818
Population Apoptotic (%) [11]: 32%
Population Fragmented Nuclei (%) [11]: 12%
Population Healthy Nuclei (%) [11]: 78%
Population Hoechst High Intensity Objects (%) [11]: 5%
Population Membrane Permeable-Phenotype (%) [11]: 0%
Population Mitochondria Different-Phenotype (%) [11]: 22%
Population Mitotic Cells (%) [11]: 67%
Population Normal (%) [11]: 94%
Population Pyknosed Nuclei (%) [11]: 8%
Population Tubulin-Different-Phenotype (%) [11]: 15%
Total Cell Count [11]: 659
Population Apoptotic (%) [12]: 39%
Population Healthy Nuclei (%) [12]: 80%
Population Hoechst High Intensity Objects (%) [12]: 6%
Population Mitochondria Different-Phenotype (%) [12]: 32%
Population Mitotic Cells (%) [12]: 60%
Population Normal (%) [12]: 93%
Population Pyknosed Nuclei (%) [12]: 7%
Population Tubulin-Different-Phenotype (%) [12]: 18%
Total Cell Count [12]: 534
